We go through 16 compounds from ChEMBL document CHEMBL1141909, “3-Arylidene-1-(4-nitrophenylmethylene)-3,4-dihydro-1H-naphthalen-2-ones and related compounds displaying selective toxicity and reversal of multidrug resistance in neoplastic cells” (2005).

Assay [1] can be described thus: Effect of compound on multidrug resistance in murine L-5178 cells at 40 ug/ml concentration; expressed as fluorescence activity ratio (treated/untreated cells). The format is functional, Mus musculus.
The subject of assay [2] is HL-60. The experiment in a line: Concentration for 50% cytotoxicity towards malignant cells expressed in HL-60 neoplastic cell line. The format is functional. The following applies: Homo sapiens. The gist of the method:
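Human promyelocytic leukaemia HL-60 cells were grown in RPMI1640 with 10% FBS and exposed to various compound concentrations for 24 h. Viable cell number was counted by trypan blue exclusion. CC50 was taken from dose-response curves, mean of duplicate determinations.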

Assay [3] is described as follows: Concentration for 50% cytotoxicity towards nonmalignant cells expressed in HPC normal pulp cells. Conditions: Homo sapiens.
Assay [4] can be described thus: Concentration for 50% cytotoxicity towards nonmalignant cells expressed in HGF normal gingival fibroblasts. The following applies: Homo sapiens.
Assay [5] in a line: Selectivity index of compound towards human malignant cell lines. The format is functional.
Assay [6] in a line: Effect of compound on multidrug resistance in colon320 neoplasm cells at 4 ug/ml concentration; expressed as fluorescence activity ratio (treated/untreated cells). The format is functional, Homo sapiens.
A short description of assay [7]: Concentration for 50% cytotoxicity towards malignant cells expressed in HSC-2 neoplastic cell line. Type of assay: functional. Conditions: Homo sapiens. The gist of the method:
(§1)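 Human oral squamous carcinoma HSC-2 and HSC-3 and submandibular gland carcinoma HSG cells were grown in DMEM with 10% heat-inactivated FBS. Near-confluent cells were exposed to various compound concentrations for 24 h. Viable cells were read by MTT (absorbance of stained lysate at 540). CC50 came from dose-response curves as the mean of duplicates.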

Assay [8] has as its system HSC-3. Nature of the assay: Concentration for 50% cytotoxicity towards malignant cells expressed in HSC-3 neoplastic cell line. Conditions: Homo sapiens. The format is functional. The gist of the method: as §1
Assay [9] is described as follows: Concentration for 50% cytotoxicity towards nonmalignant cells expressed in HPLF normal periodontal ligament fibroblasts. Conditions: Homo sapiens.
Assay [10] can be described thus: Effect of compound on multidrug resistance in murine L-5178 cells at 4 ug/ml concentration; expressed as fluorescence activity ratio (treated/untreated cells). Type of assay: functional, Mus musculus.
A short description of assay [11]: Effect of compound on multidrug resistance in colon320 neoplasm cells at 40 ug/ml concentration; expressed as fluorescence activity ratio (treated/untreated cells). The format is functional, Homo sapiens.
Assay [12] can be described thus: Concentration for 50% cytotoxicity towards malignant cells expressed in HSG neoplastic cell line. Type of assay: functional. Conditions: Homo sapiens. The gist of the method: as §1

In general, CC50 refers to the concentration giving 50% cytotoxicity. A low value points to greater toxicity to the cells.

Turning to `COc1cc(/C=C2\CC/C(=C\c3ccc([N+](=O)[O-])cc3)C2=O)cc(OC)c1OC`, the Effect is reported as 6.62 in assay [1], 1.96 in assay [6], 3.06 in assay [10] and 1.28 in [11]. The CC50 in assay [2], in [3], in assay [4], in [7], in [8] and in assay [9] was above 400 µM each time. This compound also yielded a CC50 in assay [12] above 400 µM. Further, the SI in assay [5] was around 1.

With `COc1ccc(/C=C2\CCC/C(=C\c3ccc([N+](=O)[O-])cc3)C2=O)cc1OC`, the Effect is given as 47.3 in [1], 6.12 in [6], 20.4 in [10] and 4.62 in [11]. The CC50 was 4.3 µM in [2]; 82 µM in [3]; 53 µM in [4]; 2.3 µM in assay [7]; 4.4 µM in [8]; 95 µM in assay [9]. The compound also returned a CC50 in [12] of 13 µM. In addition, the SI in assay [5] is 13.

Consider `O=C1/C(=C/c2ccc(O)cc2)CCC/C1=C\c1ccc([N+](=O)[O-])cc1`, for which the Effect in [1] worked out at 0.97; in assay [6], 1.15; in [10] it was 0.94; in assay [11], 0.6. Besides, the CC50 is 4.4 µM in assay [2]; above 400 µM in [3]; above 400 µM in assay [4]; 8.1 µM in [7]; 13 µM in assay [8]; above 400 µM in [9]. For the same compound, the CC50 in assay [12] was above 400 µM. This compound also displayed an SI in assay [5] of around 3.8.

Consider `COc1cc(/C=C2\Cc3ccccc3/C(=C\c3ccc([N+](=O)[O-])cc3)C2=O)cc(OC)c1OC`, for which the Effect turned out to be 120 in assay [1], 10.9 in assay [6], 134 in assay [10] and 13 in assay [11]. In addition, the CC50 was 0.55 µM in assay [2]; above 400 µM in assay [3]; above 400 µM in assay [4]; 0.55 µM in assay [7]; 2.9 µM in [8]; above 400 µM in assay [9]. This compound came in with a CC50 in assay [12] of 3 µM. The SI in [5] is above 229.

As to `COc1cc(/C=C2/C(=O)/C(=C/c3ccc([N+](=O)[O-])cc3)c3ccccc32)cc(OC)c1OC`, the CC50 in [2] was 318 µM; in assay [3], 153 µM; in assay [4], 89 µM; in assay [7], 221 µM; in [8] it was above 400 µM; in [9], above 400 µM. This compound came in with a CC50 in assay [12] above 400 µM. For the same compound, the SI in [5] is around 0.6.

As for `O=C1/C(=C/c2ccc(Cl)cc2)CCC/C1=C\c1ccc([N+](=O)[O-])cc1`, the Effect in assay [1] stood at 0.94; in assay [6], 0.6; in [10], 1.16; in assay [11] it was 0.53. The CC50 was 4.1 µM in assay [2]; 345 µM in assay [3]; 191 µM in [4]; 1.5 µM in assay [7]; 4.6 µM in assay [8]; 332 µM in assay [9]. Moreover, in assay [12], the CC50 is 15 µM. For the same compound, the SI in assay [5] came to 46.

`COc1cc(/C=C2\CCC/C(=C\c3ccc([N+](=O)[O-])cc3)C2=O)ccc1O`: the Effect came to 0.83 in [1], 1.98 in [6], 1.5 in assay [10] and 1.13 in assay [11]. In addition, the CC50 in assay [2] was 3.4 µM; in assay [3], above 400 µM; in assay [4], 165 µM; in assay [7], 2.8 µM; in assay [8], 5.2 µM; in assay [9], 171 µM. Besides, the CC50 in [12] amounted to 11 µM. In assay [5], this compound displayed an SI above 44.

As to `COc1ccc(/C=C2\Cc3ccccc3/C(=C\c3ccc([N+](=O)[O-])cc3)C2=O)cc1OC`, the Effect in assay [1] is 55.9; in assay [6], 7.19; in assay [10] it was 44.1; in assay [11], 11.4. The CC50 in [2] was 0.56 µM; in assay [3], above 400 µM; in assay [4], above 400 µM; in assay [7] it was 0.92 µM; in assay [8] it was 4.2 µM; in assay [9], above 400 µM. In [12], this compound showed a CC50 of 4.4 µM. The same compound gave an SI in assay [5] above 159.

`O=C1/C(=C/c2ccc(O)cc2)Cc2ccccc2/C1=C\c1ccc([N+](=O)[O-])cc1`: the Effect in assay [1] turned out to be 39.3; in assay [6] it was 1.99; in assay [10], 135; in assay [11] it was 11.7. The CC50 in assay [2] came out at 2.5 µM; in assay [3] it was 113 µM; in [4], 85 µM; in assay [7] it was 5.2 µM; in assay [8] it was 14 µM; in assay [9], 75 µM. Besides, half-maximal cytotoxicity in assay [12] (CC50) was put at 11 µM. In assay [5], this compound registered an SI of 12.

On to `COc1cc(/C=C2\Cc3ccccc3/C(=C\c3ccc([N+](=O)[O-])cc3)C2=O)ccc1O`, for which the Effect in [1] is listed as 123; in [6], 3.38; in assay [10], 51.8; in assay [11], 6.2. In addition, the CC50 came to 0.95 µM in assay [2]; 83 µM in assay [3]; 33 µM in assay [4]; 1.45 µM in assay [7]; 3.8 µM in assay [8]; 21 µM in [9]. In assay [12], this compound registered a CC50 of 5.8 µM. For the same compound, in assay [5], the SI came to 15.

Take `O=C1/C(=C/c2ccc([N+](=O)[O-])cc2)CCC/C1=C\c1ccc2c(c1)OCO2`: the Effect in assay [1] was 1.23; in assay [6], 0.67; in [10], 0.91; in [11] it was 0.59. Moreover, the CC50 in [2] was above 400 µM; in assay [3] it was 391 µM; in assay [4], above 400 µM; in assay [7], 308 µM; in [8], 189 µM; in [9], 330 µM. Moreover, in assay [12], the CC50 is above 400 µM. Besides, the SI in [5] is around 1.2.

As for `COc1ccc(/C=C2\CCC/C(=C\c3ccc([N+](=O)[O-])cc3)C2=O)cc1`, the Effect in assay [1] was 0.82; in [6], 0.5; in assay [10], 0.76; in assay [11], 0.58. The CC50 in assay [2], in assay [3], in assay [4], in [7], in [8] and in [9] was above 400 µM in each case. The compound also registered a CC50 in assay [12] above 400 µM. Further, the SI in assay [5] was around 1.

With `COc1cc(/C=C2\CCC/C(=C\c3ccc([N+](=O)[O-])cc3)C2=O)cc(OC)c1OC`, the Effect in [1] came to 75.1; in assay [6] it was 7.43; in [10] it was 15.6; in [11], 4.38. Also, the CC50 in assay [2] is 1.1 µM; in [3] it was 347 µM; in assay [4], 336 µM; in assay [7], 0.76 µM; in assay [8], 4.7 µM; in assay [9], 378 µM. The same compound displayed a CC50 in assay [12] of 8.3 µM. In [5], the SI amounted to 95.

With `COc1ccc(/C=C2\Cc3ccccc3/C(=C\c3ccc([N+](=O)[O-])cc3)C2=O)cc1`, the Effect came to 7.68 in [1], 2.22 in assay [6], 4.36 in assay [10] and 4.3 in [11]. The CC50 in assay [2] is 4.4 µM; in assay [3] it was above 400 µM; in [4], above 400 µM; in [7] it was 11 µM; in [8] it was 32 µM; in [9] it was above 400 µM. For the same compound, half-maximal cytotoxicity in assay [12] (CC50) was put at 47 µM. This compound also registered an SI in assay [5] above 17.

With `COc1ccc(/C=C2\CC/C(=C\c3ccc([N+](=O)[O-])cc3)C2=O)cc1`, the Effect in [1] was determined as 0.69; in assay [6], 0.63; in assay [10] it was 0.59; in [11] it was 0.37. In addition, the CC50 in assay [2] was above 400 µM; in assay [3], above 400 µM; in assay [4], above 400 µM; in [7] it was 63 µM; in [8] it was above 400 µM; in [9] it was above 400 µM. In assay [12], this compound showed a 50% cytotoxic concentration (CC50) above 400 µM. The SI in assay [5] was around 1.3.

Turning to `COc1cccc2c1C(=O)c1c(O)c3c(c(O)c1C2=O)C[C@@](O)(C(=O)CO)C[C@@H]3O[C@H]1C[C@H](N)[C@H](O)[C@H](C)O1` [DOXORUBICIN], the CC50 was 0.47 µM in assay [2]; 414 µM in assay [3]; 233 µM in [4]; 0.68 µM in [7]; 2.9 µM in assay [8]; above 400 µM in assay [9]. This compound had a CC50 in [12] of 1.9 µM. The SI in [5] was above 235.
